Assay results from different studies.
Each line is one published result; the experiments were not run side by side. ≈ marks a conversion by molar mass, not a printed value.
Organism: Cryptococcus neoformans

SMILES | assay | system | setting | measurement | result
C[C@@H]1[C@H](O)[C@@H](C)/C=C/C=C/C=C/C=C/C=C/C=C/C=C/[C@H](O[C@@H]2O[C@H](C)[C@@H](O)[C@H](N)[C@@H]2O)C[C@@H]2O[C@](O)(C[C@@H](O)C[C@@H](O)[C@H](O)CC[C@@H](O)C[C@@H](O)CC(=O)O[C@H]1C)C[C@H](O)[C@H]2C(=O)O | microbial killing | ATCC90113 | – | MFC | 2.5 µg/mL (≈ 2.71 µM)
CCCCCCCCCCCCCC(O)CC(O)CO (stereo not drawn) | microbial growth, broth dilution | ATCC90113 | – | IC50 | 32.9 µg/mL (≈ 114 µM)
Cc1occc(=O)c1O | microbial growth, broth dilution | – | 48 h | MIC | > 100 µM
OC(Cn1cncn1)(Cn1cncn1)c1ccc(F)cc1F | microbial growth, broth dilution | ATCC208821 | 24 h | MIC | 8 µg/mL
C#CCCCCCCCCCCCC(O)CC(O)CO (stereo not drawn) | microbial growth, broth dilution | ATCC90113 | – | IC50 | 8 µg/mL (≈ 28.1 µM)
O=C(CCc1cc(O)c(O)c(O)c1)NCCCCCCCC[P+](c1ccccc1)(c1ccccc1)c1ccccc1.[Br-] | microbial growth, broth dilution | ATCC208821 | 24 h | MIC | > 32 µg/mL
C[C@@H]1[C@H](O)[C@@H](C)/C=C/C=C/C=C/C=C/C=C/C=C/C=C/[C@H](O[C@@H]2O[C@H](C)[C@@H](O)[C@H](N)[C@@H]2O)C[C@@H]2O[C@](O)(C[C@@H](O)C[C@@H](O)[C@H](O)CC[C@@H](O)C[C@@H](O)CC(=O)O[C@H]1C)C[C@H](O)[C@H]2C(=O)O | microbial growth | ATCC90113 | – | MIC | 0.68 µM
C#CCCCCCCCCC=CCC(O)CC(O)CO (stereo not drawn) | microbial growth, broth dilution | ATCC90113 | – | IC50 | > 8 µg/mL
O=C(CCCCCC[P+](c1ccccc1)(c1ccccc1)c1ccccc1)Nc1ccc(O)c(O)c1.[Br-] | microbial growth, broth dilution | ATCC208821 | 24 h | MIC | > 32 µg/mL
